Measurements from ChEMBL document CHEMBL4261652, “Modifying aroylhydrazone prochelators for hydrolytic stability and improved cytoprotection against oxidative stress” (Bioorg Med Chem, 2018).
Activity calls are given as the source filed them. The rule behind the calls is not given here.

Key:
[1] = Iron chelating activity of the compound assessed as recovery of calcein fluorescence from calcein-Fe3+ complex by measuring iron binding constant at 4 uM measured after 2 hrs by fluorescence assay
In short: (§1)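 Compound at 100 μM in PBS pH 7.4, prepared fresh, either used directly or first incubated 12 h with 5 mM H2O2. Then brought to 4 μM with 2 μM Fe3+-calcein (preformed 4 h from ferric ammonium citrate and calcein) in PBS, equilibrated 2 h at 25 °C; emission read 485/535 nm, as percent of free calcein; n = 3.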

[2] = Iron chelating activity of the compound assessed as recovery of calcein fluorescence from calcein-Fe3+ complex by measuring iron binding constant at 4 uM preincubated with H2O2 for 12 hrs followed by addition to calcein-Fe3+ complex measured after 2 hrs by fluorescence assay; in short: as §1
ARPE-19 [3] = experiment: Cytotoxicity against human ARPE19 cells up to 100 uM after 24 hrs by CellTiter-Blue assay; format: cell-based; conditions: arpe-19, 24 h
[4] = Iron chelating activity of the compound assessed as recovery of calcein fluorescence from calcein-Fe3+ complex at 4 uM preincubated with H2O2 for 12 hrs followed by addition to calcein-Fe3+ complex measured after 2 hrs by fluorescence assay relative to control; in short: as §1
ARPE-19 [5] = experiment: Cytoprotective activity against H2O2-induced oxidative stress in human ARPE19 cells up to 100 uM pretreated for 5 hrs followed by H2O2-stimulation and measured after 19 hrs by CellTiter-Blue assay; format: functional, cell-based
In short: (§2)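 ARPE-19 cells grown to confluence in 1:1 DMEM/F12 with 10% FBS, 37 °C, 5% CO2; washed with MEM, pre-treated 5 h with compound, then H2O2 added to 200 μM final; viability read 19 h later by CellTiter-Blue, as percent of untreated control; triplicate runs, mean ± SD.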

[6] = Hydrolytic stability of compound in D2O/5% DMSO-d6 solvent at 500 uM after 1 hr by 1H-NMR spectroscopy; format: physicochemical
In short: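 1H NMR in D2O: prochelator at 500 μM with 5% DMSO-d6, or at 200 μM with 2% DMSO-d6, equilibrated 1 h before spectra; activation by H2O2 added to 25 mM final (10 mM in the 200 μM case), reacting 12 h; aromatic peaks integrated.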

ARPE-19 [7] = experiment: Cytoprotective activity against paraquat-induced oxidative stress in human ARPE19 cells up to 100 uM pretreated for 5 hrs followed by paraquat-stimulation and measured after 48 hrs by CellTiter-Blue assay; format: functional, cell-based
[8] = Hydrolytic stability in PBS of pH 7.4 at 50 uM after 1 hr by UV-Vis spectrophotometric analysis; format: physicochemical; conditions: buffer, pH 7.4, 1 h
ARPE-19 [9] = experiment: Cytoprotective activity against H2O2-induced oxidative stress in human ARPE19 cells at 25 to 50 uM pretreated for 5 hrs followed by H2O2-stimulation and measured after 19 hrs by CellTiter-Blue assay; format: functional, cell-based; in short: as §2
[10] = Hydrolytic stability of compound in D2O/5% DMSO-d6 solvent at 500 uM preincubated for 1 hr followed by H2O2 addition measured after 24 hrs by 1H-NMR spectroscopy; format: physicochemical; conditions: D2O/5% DMSO-d6 with H2O2 added; read-out: Stability
[11] = Hydrolytic stability in pH 7.4 PBS buffer at 100 uM by UV-Vis spectrophotometric analysis; format: physicochemical; conditions: pH 7.4, 100 µM, TDE = time-dependent effect
In short: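 UV-Vis monitoring of prochelator in PBS pH 7.4 at 1-min intervals over 30 min in 1-cm quartz cuvettes; hydrazide plus aldehyde (100 μM each) mixtures followed as reference.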

ARPE-19 [12] = experiment: Cytotoxicity against human ARPE19 cells up to 100 uM over 72 hrs by CellTiter-Blue assay; format: cell-based; conditions: arpe-19, 72 h
In short: (§3)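 Confluent ARPE-19 monolayers washed three times with MEM, then exposed 72 h to compound at 5–100 μM in MEM containing up to 1% DMSO; viability by CellTiter-Blue; triplicate runs, standard deviations.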

ARPE-19 [13] = experiment: Cytoprotective activity against H2O2-induced oxidative stress in human ARPE19 cells at 25 uM pretreated for 5 hrs followed by H2O2-stimulation and measured after 19 hrs by CellTiter-Blue assay; format: functional, cell-based; in short: as §2
ARPE-19 [14] = experiment: Cytoprotective activity against paraquat-induced oxidative stress in human ARPE19 cells assessed as cell viability at 100 uM pretreated for 5 hrs followed by paraquat-stimulation and measured after 48 hrs by CellTiter-Blue assay; format: functional; conditions: read-out: Activity
ARPE-19 [15] = experiment: Cytotoxicity against human ARPE19 cells assessed as reduction in cell viability at 100 uM after 72 hrs by CellTiter-Blue assay; format: cell-based; conditions: arpe-19, 72 h; in short: as §3
[16] = Hydrolytic stability in PBS of pH 7.4 assessed as equilibrium constant for hydrolytic product formation after 1 hr measured at 1 min intervals over 30 mins by UV-Vis spectrophotometric analysis; format: physicochemical; conditions: buffer, pH 7.4, 1 h
In short: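 K measured by UV-Vis on equilibrated prochelator solutions in PBS pH 7.4 at several starting concentrations. Absorbances at 263 and 321 nm, with extinction coefficients from linear calibration plots, gave equilibrium concentrations of prochelator, hydrazide and aldehyde; K = [INH][FBA]/[prochelator].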

[17] = Cytotoxicity against rat H9c2 cells after 72 hrs by neutral red uptake assay; format: cell-based; conditions: read-out: TC50
ARPE-19 [18] = experiment: Cytoprotective activity against paraquat-induced oxidative stress in human ARPE19 cells pretreated for 5 hrs followed by paraquat-stimulation and measured after 48 hrs by CellTiter-Blue assay; format: functional, cell-based
ARPE-19 [19] = experiment: Cytoprotective activity against paraquat-induced oxidative stress in human ARPE19 cells assessed as cell viability restoration at 100 uM after 48 hrs relative to control; format: functional
In short: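 ARPE-19 cells were grown to confluence in 1:1 DMEM/F12 with 10% FBS at 37 °C and 5% CO2, then washed with MEM. Cells were co-incubated in MEM with 10 mM paraquat plus compound for 48 h, with no pre-incubation step. Viability was read by CellTiter-Blue and expressed as % of the untreated MEM-only control. Triplicate runs, SD.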

ARPE-19 [20] = experiment: Cytotoxicity against human ARPE19 cells up to 100 uM after 72 hrs by CellTiter-Blue assay; format: cell-based; conditions: arpe-19, 72 h; in short: as §3
[21] = Hydrolytic stability of compound in D2O/5% DMSO-d6 solvent at 200 uM after 1 hr by 1H-NMR spectroscopy; format: physicochemical; conditions: read-out: Stability
[22] = Hydrolytic stability of compound in D2O/2% DMSO-d6 solvent at 200 uM preincubated for 1 hr followed by H2O2 addition measured after 24 hrs by 1H-NMR spectroscopy; format: physicochemical; conditions: D2O/2% DMSO-d6 with H2O2 added; read-out: Stability
[23] = Solubility of the compound in aqueous buffer at >50 uM; format: physicochemical

Activity [1] | Activity [4] | SMILES | Activity (ARPE-19 [3]) | also measured
> 90% | – | O=C(N/N=C/c1ccccc1O)c1ccncc1 [SALINAZID] | Non-Toxic | log(activity) [2]: -23
inactive | inactive | CC1(C)OB(c2ccccc2/C=N/NC(=S)Nc2ccccc2)OC1(C)C | Non-Toxic | Activity (ARPE-19 [9]): Active; Activity (ARPE-19 [7]): inactive
inactive | – | CNC(=S)N/N=C/c1ccccc1O | Non-Toxic | Activity (ARPE-19 [5]): inactive
inactive | – | Oc1ccccc1/C=N/NC(=S)Nc1ccccc1 | Non-Toxic | –

More lines, now with the values behind:

SMILES | Activity [1] | Activity [4] | Activity (ARPE-19 [3]) | also measured
COc1ccc(/C=N/NC(=O)c2cccnc2)c(B2OC(C)(C)C(C)(C)O2)c1 | inactive | inactive | Non-Toxic | –
COc1ccc(/C=N/NC(=O)c2cccnc2)c(O)c1 | > 90% | – | Non-Toxic | –
COc1ccc(/C=N/NC(=O)c2ccncc2)cc1B1OC(C)(C)C(C)(C)O1 | inactive | inactive | Non-Toxic | Activity (ARPE-19 [5]): inactive; Stability ([6]; 1 h, 500 µM): Stable; Activity (ARPE-19 [7]): inactive; Stability [8]: Stable
O=C(N/N=C/c1ccc(Cl)cc1B(O)O)c1ccncc1 | inactive | inactive | Non-Toxic | –
COc1ccc(O)c(/C=N/NC(=O)c2ccncc2)c1 | > 90% | – | Non-Toxic | –
CNC(=S)N/N=C/c1ccccc1B1OC(C)(C)C(C)(C)O1 | inactive | inactive | Non-Toxic | Activity (ARPE-19 [5]): inactive
COc1ccc(B2OC(C)(C)C(C)(C)O2)c(/C=N/NC(=O)c2ccncc2)c1 | inactive | 60% | Non-Toxic | remaining at 24 h, 500 µM [10]: 67%; Stability [11]: Tde; Activity (ARPE-19 [12]): Toxic; Activity (ARPE-19 [13]): Active; remaining at 1 h, 500 µM ([6]; D2O/5% DMSO-d6, read-out: Stability): 85%; viability at 100 µM (ARPE-19 [14]): 30%; Activity (ARPE-19 [15]): 20%; K [16]: 1.1 ×10⁻⁵ M
C/C(=N\NC(=O)c1ccncc1)c1ccccc1OCc1ccc(B2OC(C)(C)C(C)(C)O2)cc1 | – | – | – | CC50 at 72 h [17]: 37.1 µM; Activity (ARPE-19 [18]): Dose-dependent effect; Activity (ARPE-19 [15]): 25%; Activity (ARPE-19 [19]): 40%
CC1(C)OB(c2cc3c(cc2/C=N/NC(=O)c2ccncc2)OCO3)OC1(C)C | inactive | 75% | Non-Toxic | Stability [11]: Tde; Activity (ARPE-19 [20]): Non-Toxic; Activity (ARPE-19 [13]): Active; Activity (ARPE-19 [18]): Dose-dependent effect; remaining at 1 h, 200 µM [21]: 80%; remaining at 24 h, 200 µM [22]: 45%; K [16]: 8 ×10⁻⁶ M
COc1ccc(/C=N/NC(=O)c2ccncc2)c(O)c1 | – | – | – | solubility [23]: Insoluble
CC1(C)OB(c2ccccc2/C=N/NC(=O)c2ccncc2)OC1(C)C | inactive | 50% | Non-Toxic | Activity (ARPE-19 [20]): Non-Toxic; Activity (ARPE-19 [9]): Active; Activity (ARPE-19 [7]): inactive; K [16]: 1.5 ×10⁻⁵ M
